# Paper PMC3061052 (Nucleic Acids Research, 2010)
# Residue numbers refer to the chain shown, from its start. Entries after “also recorded” stand apart in the source; their conditions may differ.
# Experiments:
# NpmA (wild-type) = molecular target: T1, NpmA (wild-type) (Escherichia coli, UniProt A8C927); test: ITC titration of wild-type NpmA with cofactor; format: binding
# T1 sequence (A8C927 1-219): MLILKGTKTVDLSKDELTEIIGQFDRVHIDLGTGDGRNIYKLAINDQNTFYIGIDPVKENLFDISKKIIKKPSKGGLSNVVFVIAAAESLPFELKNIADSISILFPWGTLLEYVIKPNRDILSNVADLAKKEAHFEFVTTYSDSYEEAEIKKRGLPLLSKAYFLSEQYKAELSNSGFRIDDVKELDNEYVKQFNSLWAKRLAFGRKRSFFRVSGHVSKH
# NpmA E88A = molecular target: T2, NpmA E88A (Escherichia coli, UniProt A8C927, E88A); test: ITC titration of NpmA E88A variant with cofactor; format: binding; conditions: 20°C
# T2 sequence (A8C927 1-219 E88A): T1 sequence (A8C927 1-219) with E88A
# NpmA D30A = molecular target: T3, NpmA D30A (Escherichia coli, UniProt A8C927, D30A); test: ITC titration of NpmA D30A variant with cofactor; format: binding; conditions: 20°C
# T3 sequence (A8C927 1-219 D30A): T1 sequence (A8C927 1-219) with D30A
# NpmA D55A = molecular target: T4, NpmA D55A (Escherichia coli, UniProt A8C927, D55A); test: ITC titration of NpmA D55A variant with cofactor; format: binding; conditions: 20°C
# T4 sequence (A8C927 1-219 D55A): T1 sequence (A8C927 1-219) with D55A
# NpmA S195A = molecular target: T5, NpmA S195A (Escherichia coli, UniProt A8C927, S195A); test: ITC titration of NpmA S195A variant with cofactor; format: binding; conditions: 20°C
# T5 sequence (A8C927 1-219 S195A): T1 sequence (A8C927 1-219) with S195A
# [1] = tested on: E. coli BL21(DE3)pLysS cells carrying recombinant pET-25b(+) vector with different npmA variants; test: Kanamycin MIC dilution assay in cells carrying npmA variants; format: cell-based, Escherichia coli
# Summary of the method: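 BL21(DE3)pLysS cells with pET-25b(+) npmA variants were grown overnight, diluted 100-fold in LB with ampicillin (100 mg/l) and chloramphenicol (34 mg/l), and grown to OD600 1. Cells were inoculated into the same medium with kanamycin at 0.5–1024 mg/l in twofold steps and incubated 18 h at 37°C. MIC was the lowest kanamycin concentration preventing visible growth.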
structure (smiles),measurement,setting,value
"Nc1ncnc2c1ncn2[C@@H]1O[C@H](CSCC[C@H](N)C(=O)O)[C@@H](O)[C@H]1O [AdoHcy, S-adenosylhomocysteine]",N (ITC single site fit) for AdoHcy,NpmA (wild-type),1.0
same,Kd for AdoHcy,NpmA E88A,completely lost their ability to interact; also recorded: No binding
same,Kd for AdoHcy,NpmA D30A,completely lost their ability to interact; also recorded: No binding
same,Kd for AdoHcy,NpmA D55A,completely lost their ability to interact; also recorded: No binding
"C[S+](CC[C@H](N)C(=O)[O-])C[C@H]1O[C@@H](n2cnc3c(N)ncnc32)[C@H](O)[C@@H]1O (stereo partly shown) [AdoMet, S-adenosylmethionine]",Kd for AdoMet,NpmA S195A,complete loss of AdoMet binding; also recorded: No binding
same,N (ITC single site fit) for AdoMet,NpmA (wild-type),1.1
same,Kd,"NpmA (wild-type); Kd for AdoMet, ITC, 20°C, no 30S subunit",18 µM
same,Kd for AdoMet,NpmA E88A,completely lost their ability to interact; also recorded: No binding
same,Kd for AdoMet,NpmA D30A,completely lost their ability to interact; also recorded: No binding
same,Kd for AdoMet,NpmA D55A,completely lost their ability to interact; also recorded: No binding
"NC[C@H]1O[C@H](O[C@H]2[C@H](O)[C@@H](O[C@H]3O[C@H](CO)[C@@H](O)[C@H](N)[C@H]3O)[C@H](N)C[C@@H]2N)[C@H](O)[C@@H](O)[C@@H]1O [Kanamycin, kanamycin]",Kanamycin MIC,"[1]; Negative control (empty vector), 18 h at 37°C",4 to 8 µg/mL
same,Kanamycin MIC,[1]; cells expressing NpmA D30A,8 µg/mL
same,Kanamycin MIC,[1]; cells expressing NpmA D55A,512 µg/mL
same,kanamycin MIC compared to the wt NpmA,[1]; cells expressing NpmA D55A,50%
same,Kanamycin MIC,[1]; cells expressing NpmA E88A,1024 µg/mL
same,Kanamycin MIC,[1]; cells expressing NpmA F177A,1024 µg/mL
same,Kanamycin MIC,[1]; cells expressing NpmA K199A,1024 µg/mL
same,Kanamycin MIC,[1]; cells expressing NpmA P106A,1024 µg/mL
same,Kanamycin MIC,[1]; cells expressing NpmA R200A,1024 µg/mL
same,Kanamycin MIC,[1]; cells expressing NpmA R205A,1024 µg/mL
same,Kanamycin MIC,[1]; cells expressing NpmA S195A,1024 µg/mL
same,Kanamycin MIC,[1]; cells expressing NpmA T109A,1024 µg/mL
same,Kanamycin MIC,[1]; cells expressing NpmA W107A,8 µg/mL
same,Kanamycin MIC,[1]; cells expressing NpmA W197A,8 µg/mL
same,Kanamycin MIC,[1]; cells expressing NpmA-wt,1024 µg/mL
